Assay results pooled from the literature.
Target: Dual specificity protein kinase CLK4 (CLK4, Homo sapiens, UniProt Q9HAZ1)

For `Cc1cc(NC(=O)c2cccc3cc(-c4cccc5[nH]nc(N)c45)ccc23)ccc1F`, the activity vs control was 90% (enzyme activity; inhibitor; 0.1 µM).
For `CN(c1ccnc(CNc2nc(Nc3ccc4c(c3)CC(=O)N4)ncc2C(F)(F)F)n1)S(C)(=O)=O`, the remaining binding was 1.4% (binding; competition with immobilised ligand; 1 µM).
With `Cn1cnc(Br)c1C1=CN(c2ncnc3[nH]cnc23)CCS1` the inhibition was 98.8% (enzyme activity; inhibitor; radiometric; 2 µM).
`O=C(Nc1cccnn1)N1CCC(=Cc2cccc(Oc3ccc(C(F)(F)F)cn3)c2)CC1` gave a remaining binding of 70% (cell-free assay; competition with immobilised ligand; 1 µM).
For `CN(CCCC(F)(F)F)c1nccc(-c2cnn3ncccc23)n1`, the remaining binding was 25% (binding; 1 µM).
The remaining binding of `FC(F)(F)c1ccc2c(c1)nc(-c1cccnc1)n2C1CC1` is reported as 100% (cell-free assay; competition with immobilised ligand; 1 µM).
With `Cc1ccc(C(=O)Nc2ccc(CN3CCN(C)CC3)c(C(F)(F)F)c2)cc1C#Cc1cnc2cccnn12` the remaining activity was 54% (enzyme activity; inhibitor; 23.5 nM).
`Cc1ccc(NC(=O)c2ccc(C)c(C(F)(F)F)c2)cc1C#Cc1nn(C2CCC(O)CC2)c2ncnc(N)c12` (centres unmarked) gave a remaining signal of 58% (cell-free assay; 10 µM).
With `N#CCCc1ccc2c(c1)-c1[nH]c3ccc([N+](=O)[O-])cc3c1CC(=O)N2` the remaining signal was 77.1% (cell-free assay; 0.5 µM).
`NS(=O)(=O)c1cc(NC(=O)Cc2ccccc2)ccc1Oc1cccc(Cl)c1` has a remaining binding of 83% (cell-free assay; competition with immobilised ligand; 1 µM).
For `O=C(CSc1nc2nccnc2c(=O)n1CCc1ccccc1)Nc1nccs1`, the inhibition was 5% (enzyme activity; inhibitor; 10 µM).
With `CS(=O)(=O)N1CCCC(NC(=O)[C@H](CCC2CCCCC2)NC(=O)c2ccc(CNc3ncnc4c3nnn4-c3ccccc3)cc2)C1` (some centres unmarked) the remaining binding was 85% (cell-free assay; competition with immobilised ligand; 0.1 µM).
`Oc1cccc(-c2nc(N3CCOCC3)c3oc4ncccc4c3n2)c1` gave a remaining signal of 81.5% (cell-free assay; 0.5 µM).
`COc1cc(-c2cc(-c3ccc(N4CCNCC4)cc3)cnc2C)cc(OC)c1OC` has an inhibition of 1% (enzyme activity; inhibitor; 0.1 µM).
For `O=C(Nc1cnn(-c2csc(C(=O)NC3COC3)c2)c1)Nc1c(F)cccc1Cl`, the remaining activity was 93.2% (enzyme activity; inhibitor; 5 µM).
`Cn1cncc1C1=CN(c2ncnc3[nH]cnc23)CCS1` gave an inhibition of 84.7% (enzyme activity; inhibitor; radiometric; 2 µM).
`CCN1/C(=C/C(C)=O)Sc2ccc(OC)cc21` has a remaining signal of 18.5% (cell-free assay; 0.5 µM).
For `CC(C)(C)c1nc2c(s1)c1nc(N)ncc1c1ccc(NS(=O)(=O)c3c(F)cccc3F)c(F)c12`, the remaining activity was 81% (enzyme activity; inhibitor; radiometric; 1 µM).
`Cc1ccc(NC(=O)c2ccc(CN3CCN(C)CC3)cc2)cc1Nc1nc(-c2cccnc2)cs1` has a remaining signal of 93.3% (cell-free assay; 0.5 µM).
With `C[C@@H]1CN(c2cc(-c3nn(C)c4ccc(OC5(C)CC5)cc34)ncn2)C[C@H](C)O1` the remaining binding was 100% (cell-free assay; competition with immobilised ligand; 1 µM).
